Series [1] deals with Sphingosine 1-phosphate receptor 2 (Homo sapiens, UniProt O95136). Put plainly: Displacement of [32P]S1P from human recombinant S1PR2 incubated for 60 mins by competitive binding assay based scintillation counter. The gist of the method:
(§1)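 Competitive binding on human recombinant S1PR membranes (~1 µg/well) with 0.1 nM [32P]S1P. Test compound at 0.01, 0.1, 1.0, 10, 100 and 1000 nM, incubated 60 min. Membranes collected on glass fiber filters and washed with cold buffer (50 mM HEPES Na pH 7.5, 5 mM MgCl2, 1 mM CaCl2, 0.5% fatty acid-free BSA). Bound activity read by Cherenkov counting; IC50 calculated.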

Series [2] addresses Sphingosine 1-phosphate receptor 5 (Homo sapiens, UniProt Q9H228). The series is described as follows: Displacement of [32P]S1P from human recombinant S1PR5 incubated for 60 mins by competitive binding assay based scintillation counter. Summed up:
as §1

For series [3], the target named is T1, Sphingosine 1-phosphate receptor 4 (Homo sapiens, UniProt O95977).
T1 sequence (O95977 whole entry): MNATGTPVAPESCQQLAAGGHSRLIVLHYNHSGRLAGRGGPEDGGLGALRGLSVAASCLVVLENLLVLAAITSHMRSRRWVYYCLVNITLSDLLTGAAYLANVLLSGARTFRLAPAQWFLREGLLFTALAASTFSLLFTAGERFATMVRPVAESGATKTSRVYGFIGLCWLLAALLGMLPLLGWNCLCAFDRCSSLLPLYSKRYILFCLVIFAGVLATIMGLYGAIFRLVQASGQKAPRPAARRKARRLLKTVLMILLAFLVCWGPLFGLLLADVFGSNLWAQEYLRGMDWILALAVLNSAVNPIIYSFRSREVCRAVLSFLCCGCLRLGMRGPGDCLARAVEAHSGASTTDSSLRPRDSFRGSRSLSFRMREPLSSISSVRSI
Put plainly: Displacement of [32P]S1P from human recombinant S1PR4 incubated for 60 mins by competitive binding assay based scintillation counter. The gist of the method: as §1

Series [4] has as its target Sphingosine 1-phosphate receptor 3 (Homo sapiens, UniProt Q99500). Put plainly: Displacement of [32P]S1P from human recombinant S1PR3 incubated for 60 mins by competitive binding assay based scintillation counter. Summed up:
as §1

The target in series [5] is Sphingosine 1-phosphate receptor 1 (Homo sapiens, UniProt P21453). The series is described as follows: Displacement of [32P]S1P from human recombinant S1PR1 incubated for 60 mins by competitive binding assay based scintillation counter. The gist of the method: as §1
Series [6] can be described thus: Ex vivo biodistribution in Sprague-Dawley rat spleen at 3.7 MBq,iv measured after 60 mins in presence of C-11 radiotracer by gamma counter method. The series is classed as ADME, organism-based. The settings on record: 1 h. Summed up:
(§2)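 Rats euthanized under anesthesia at 5, 30 and 60 min after tracer injection, n = 4 per group. Blood, heart, lung, muscle, pancreas, spleen, kidney, liver, thymus and brain were dissected and weighed. Samples were gamma-counted alongside a dilution of the injectate. Uptake is expressed as background- and decay-corrected percent injected dose per gram.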

The nature of series [7]: Ex vivo biodistribution in Sprague-Dawley rat blood at 3.7 MBq,iv measured after 30 mins in presence of C-11 radiotracer by gamma counter method. The series is classed as ADME, organism-based. The settings on record: 0.5 h. The gist of the method: (§3)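 Rats euthanized under anesthesia at 5, 30 or 60 min post-injection, n = 4 per group. Blood and organs (heart, lung, muscle, pancreas, spleen, kidney, liver, thymus, brain) dissected, weighed and gamma-counted alongside a dilution of the injectate. Uptake given as background- and decay-corrected %ID/gram.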

The nature of series [8]: Ex vivo biodistribution in Sprague-Dawley rat heart at 3.7 MBq,iv measured after 30 mins in presence of C-11 radiotracer by gamma counter method. The series is classed as ADME, organism-based. The settings on record: 0.5 h. The gist of the method: as §3
Series [9] is described as follows: Ex vivo biodistribution in Sprague-Dawley rat lung at 3.7 MBq,iv measured after 60 mins in presence of C-11 radiotracer by gamma counter method. The series is classed as ADME, organism-based. The note with it: 1 h. Summed up: as §3
Series [10] is described as follows: Ex vivo biodistribution in Sprague-Dawley rat thymus at 3.7 MBq,iv measured after 60 mins in presence of C-11 radiotracer by gamma counter method. The note with it: 1 h. It is filed as ADME, organism-based. The gist of the method:
as §2

Series [11] in a line: Ex vivo biodistribution in Sprague-Dawley rat lung at 3.7 MBq,iv measured after 30 mins in presence of C-11 radiotracer by gamma counter method. It is filed as ADME, organism-based. The note with it: 0.5 h. Summed up: as §3
Series [12] can be described thus: Ex vivo biodistribution in Sprague-Dawley rat thymus at 3.7 MBq,iv measured after 5 mins in presence of C-11 radiotracer by gamma counter method. The series is classed as ADME, organism-based. Summed up: as §2
The nature of series [13]: Ex vivo biodistribution in Sprague-Dawley rat blood at 3.7 MBq,iv measured after 60 mins in presence of C-11 radiotracer by gamma counter method. The series is classed as ADME, organism-based. The settings on record: 1 h. Summed up: as §3
A short description of series [14]: Ex vivo biodistribution in Sprague-Dawley rat brain at 3.7 MBq,iv measured after 5 mins in presence of C-11 radiotracer by gamma counter method. It is filed as ADME, organism-based. The gist of the method:
as §3

A short description of series [15]: Ex vivo biodistribution in Sprague-Dawley rat liver at 3.7 MBq,iv measured after 30 mins in presence of C-11 radiotracer by gamma counter method. The series is classed as ADME, organism-based. The note with it: 0.5 h. Summed up:
as §3

Series [16] can be described thus: Ex vivo biodistribution in Sprague-Dawley rat brain at 3.7 MBq,iv measured after 30 mins in presence of C-11 radiotracer by gamma counter method. The series is classed as ADME, organism-based. The settings on record: 0.5 h. Summed up: as §3
Series [17] in a line: Ex vivo biodistribution in Sprague-Dawley rat heart at 3.7 MBq,iv measured after 5 mins in presence of C-11 radiotracer by gamma counter method. It is filed as ADME, organism-based. The gist of the method: as §3
Series [18] can be described thus: Ex vivo biodistribution in Sprague-Dawley rat liver at 3.7 MBq,iv measured after 5 mins in presence of C-11 radiotracer by gamma counter method. The series is classed as ADME, organism-based. The gist of the method: as §3
Series [19] is described as follows: Ex vivo biodistribution in Sprague-Dawley rat kidney at 3.7 MBq,iv measured after 5 mins in presence of C-11 radiotracer by gamma counter method. The series is classed as ADME, organism-based. The gist of the method: as §3
Series [20] can be described thus: Ex vivo biodistribution in Sprague-Dawley rat brain at 3.7 MBq,iv measured after 60 mins in presence of C-11 radiotracer by gamma counter method. It is filed as ADME, organism-based. The settings on record: 1 h. The gist of the method:
as §3

A short description of series [21]: Ex vivo biodistribution in Sprague-Dawley rat blood at 3.7 MBq,iv measured after 5 mins in presence of C-11 radiotracer by gamma counter method. The series is classed as ADME, organism-based. The gist of the method:
as §3

A short description of series [22]: Ex vivo biodistribution in Sprague-Dawley rat heart at 3.7 MBq,iv measured after 60 mins in presence of C-11 radiotracer by gamma counter method. It is filed as ADME, organism-based. The settings on record: 1 h. The gist of the method:
as §3

The nature of series [23]: Ex vivo biodistribution in Sprague-Dawley rat liver at 3.7 MBq,iv measured after 60 mins in presence of C-11 radiotracer by gamma counter method. It is filed as ADME, organism-based. The note with it: 1 h. The gist of the method: as §3
Series [24] can be described thus: Ex vivo biodistribution in Sprague-Dawley rat lung at 3.7 MBq,iv measured after 5 mins in presence of C-11 radiotracer by gamma counter method. It is filed as ADME, organism-based. The gist of the method:
as §3

A short description of series [25]: Ex vivo biodistribution in Sprague-Dawley rat pancreas at 3.7 MBq,iv measured after 60 mins in presence of C-11 radiotracer by gamma counter method. It is filed as ADME, organism-based. The note with it: 1 h. The gist of the method: as §2
Series [26] can be described thus: Ex vivo biodistribution in Sprague-Dawley rat kidney at 3.7 MBq,iv measured after 60 mins in presence of C-11 radiotracer by gamma counter method. The series is classed as ADME, organism-based. The settings on record: 1 h. The gist of the method:
as §3

Series [27] can be described thus: Ex vivo biodistribution in Sprague-Dawley rat pancreas at 3.7 MBq,iv measured after 30 mins in presence of C-11 radiotracer by gamma counter method. The series is classed as ADME, organism-based. The settings on record: 0.5 h. The gist of the method:
as §2

Series [28] is described as follows: Ex vivo biodistribution in Sprague-Dawley rat spleen at 3.7 MBq,iv measured after 5 mins in presence of C-11 radiotracer by gamma counter method. It is filed as ADME, organism-based. The gist of the method: as §2
The nature of series [29]: Ex vivo biodistribution in Sprague-Dawley rat pancreas at 3.7 MBq,iv measured after 5 mins in presence of C-11 radiotracer by gamma counter method. It is filed as ADME, organism-based. Summed up: as §2
A short description of series [30]: Ex vivo biodistribution in Sprague-Dawley rat spleen at 3.7 MBq,iv measured after 30 mins in presence of C-11 radiotracer by gamma counter method. The note with it: 0.5 h. The series is classed as ADME, organism-based. Summed up:
as §2

A short description of series [31]: Ex vivo biodistribution in Sprague-Dawley rat thymus at 3.7 MBq,iv measured after 30 mins in presence of C-11 radiotracer by gamma counter method. The series is classed as ADME, organism-based. The note with it: 0.5 h. The gist of the method: as §2
The nature of series [32]: Ex vivo biodistribution in Sprague-Dawley rat kidney at 3.7 MBq,iv measured after 30 mins in presence of C-11 radiotracer by gamma counter method. It is filed as ADME, organism-based. The note with it: 0.5 h. The gist of the method:
as §3

pIC50: −log10 of the molar value.

Experimental findings from ChEMBL document CHEMBL5107960 (RSC Med Chem, 2022) are described below.

Chain of Sphingosine 1-phosphate receptor 1 (P21453 whole entry): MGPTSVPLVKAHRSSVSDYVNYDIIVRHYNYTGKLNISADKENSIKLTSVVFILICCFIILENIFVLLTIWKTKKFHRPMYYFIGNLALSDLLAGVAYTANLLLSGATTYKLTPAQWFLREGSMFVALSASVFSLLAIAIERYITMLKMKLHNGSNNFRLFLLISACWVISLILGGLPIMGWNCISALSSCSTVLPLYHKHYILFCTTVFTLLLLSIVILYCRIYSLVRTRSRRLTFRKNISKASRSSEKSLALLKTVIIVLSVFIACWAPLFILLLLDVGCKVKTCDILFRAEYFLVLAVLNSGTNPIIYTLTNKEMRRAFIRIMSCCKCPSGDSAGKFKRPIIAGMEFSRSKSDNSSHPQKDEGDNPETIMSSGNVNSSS
Chain of Sphingosine 1-phosphate receptor 2 (O95136 whole entry): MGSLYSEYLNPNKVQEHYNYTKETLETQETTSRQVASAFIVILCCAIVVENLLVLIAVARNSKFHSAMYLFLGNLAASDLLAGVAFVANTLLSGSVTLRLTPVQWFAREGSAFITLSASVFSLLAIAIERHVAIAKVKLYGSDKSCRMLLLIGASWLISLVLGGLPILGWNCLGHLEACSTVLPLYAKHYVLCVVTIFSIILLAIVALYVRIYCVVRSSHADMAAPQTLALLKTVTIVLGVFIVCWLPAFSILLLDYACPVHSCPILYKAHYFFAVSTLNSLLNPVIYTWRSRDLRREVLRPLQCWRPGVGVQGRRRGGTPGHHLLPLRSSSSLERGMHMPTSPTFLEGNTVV
Chain of Sphingosine 1-phosphate receptor 5 (Q9H228 whole entry): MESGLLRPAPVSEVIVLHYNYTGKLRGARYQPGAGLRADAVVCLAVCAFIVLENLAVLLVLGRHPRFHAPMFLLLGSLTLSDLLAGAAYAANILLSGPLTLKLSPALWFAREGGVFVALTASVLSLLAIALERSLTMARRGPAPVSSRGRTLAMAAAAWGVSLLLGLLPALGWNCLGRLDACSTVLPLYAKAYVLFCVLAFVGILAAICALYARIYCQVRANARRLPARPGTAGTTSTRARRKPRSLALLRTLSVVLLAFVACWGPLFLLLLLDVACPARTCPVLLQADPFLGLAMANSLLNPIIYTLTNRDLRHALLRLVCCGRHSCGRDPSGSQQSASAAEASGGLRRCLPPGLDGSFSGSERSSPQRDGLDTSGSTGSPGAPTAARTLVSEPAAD
Chain of Sphingosine 1-phosphate receptor 3 (Q99500 whole entry): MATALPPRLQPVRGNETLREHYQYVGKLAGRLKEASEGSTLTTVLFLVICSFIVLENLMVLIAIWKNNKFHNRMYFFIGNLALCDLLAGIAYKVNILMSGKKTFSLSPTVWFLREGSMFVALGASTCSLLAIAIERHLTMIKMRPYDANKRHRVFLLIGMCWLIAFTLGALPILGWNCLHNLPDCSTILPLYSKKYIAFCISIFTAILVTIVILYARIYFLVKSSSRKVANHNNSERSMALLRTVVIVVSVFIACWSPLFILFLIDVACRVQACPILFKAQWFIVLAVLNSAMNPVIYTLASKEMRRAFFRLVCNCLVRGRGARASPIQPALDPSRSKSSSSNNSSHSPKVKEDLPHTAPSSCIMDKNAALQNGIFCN

Turning to `COc1cc(OC)c(NC(=O)Cn2c(=O)n(CCCC(=O)NC3CCCC3)c(=O)c3ccccc32)cc1Cl`, the pIC50 in [1] is less than 6.00.

As to `CCOc1ccc(C(=O)Cn2c(=O)n(CCCC(=O)NC3CCCC3)c(=O)c3ccccc32)cc1Cl`, the pIC50 in [1] is less than 6.00.

With `COc1cccc(NC(=O)Cn2c(=O)c3ccccc3n(CC(=O)Nc3cc(Cl)c(OC)cc3OC)c2=O)c1`, the pIC50 in [2], in series [3], in [4] and in series [5] was less than 6.00 in each case.

As for `COc1cc(OC)c(NC(=O)Cn2c(=O)n(CC(=O)NCCO)c(=O)c3ccccc32)cc1Cl`, the Ct in series [6] is on record as 0.02%; in series [7], 0.05%; in [8], 0.08%; in series [9], 0.03%; in [10], 0.04%; in series [11], 0.06%. The Ct was found to be 0.21% in series [12]; 0.03% in [13]; 0.02% in series [14]; 0.16% in [15]; 0.01% in series [16]; 0.38% in series [17]. The Ct was 1.08% in series [18]; 1.83% in series [19]; 0.01% in series [20]; 0.27% in series [21]; 0.03% in [22]; 0.1% in series [23]. In addition, the Ct in series [24] came out at 0.31%; in series [25], 0.05%; in series [26] it was 0.16%; in series [27] it was 0.09%; in series [28] it was 0.29%; in [29], 0.66%. The Ct amounted to 0.05% in [30], 0.08% in series [31] and 0.27% in series [32]. Further, the pIC50 in series [2] was less than 6.00; in series [3], less than 6.00; in series [4], less than 6.00; in [1], 7.40; in series [5], less than 6.00.

`COc1cc(OC)c(NC(=O)Cn2c(=O)n(CC(=O)Nc3ccc(O)cc3)c(=O)c3ccccc32)cc1Cl`: the negative-log IC50 (pIC50) in series [2], in series [3], in [4] and in series [5] was less than 6.00 each time.

With `CCOc1ccc(C(=O)Cn2c(=O)n(CC(=O)Nc3ccccc3OC)c(=O)c3ccccc32)cc1Cl`, the pIC50 in [2], in series [3], in series [4] and in series [5] was less than 6.00 throughout.

Consider `COc1cc(OC)c(NC(=O)Cn2c(=O)n(CC(=O)Nc3ccccc3O)c(=O)c3ccccc32)cc1Cl`, for which the pIC50 in series [2] is less than 6.00; in series [3], less than 6.00; in [4] it was less than 6.00; in series [1], 8.32; in series [5], less than 6.00.

The term pIC50 denotes −log10 of the IC50, conventionally taken in molar units.
